This is an account of results in article PMC6408981 (Neuropharmacology, 2018).

The target of series [1] is human recombinant CB1 receptor (Homo sapiens, UniProt P21554). Description: Cannabinoid receptor binding, [3H]-CP-55,940 displacement, CB1. The method in brief:
(§1)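 Membranes from HEK-293 cells stably expressing the human receptor (CB1 Bmax 2.5, CB2 Bmax 4.7 pmol/mg protein) were incubated with test compound and [3H]-CP-55,940 for 90 min at 30 °C. […] Nonspecific binding was defined with 10 μM WIN 55212-2. Ki came from IC50 via Cheng-Prusoff; at least 3 experiments, mean ± SEM.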

Series [2] deals with human recombinant CB2 receptor (Homo sapiens, UniProt P34972). Description: Cannabinoid receptor binding, [3H]-CP-55,940 displacement, CB2. The gist of the method:
as §1

The target in series [3] is T1, fatty acid amide hydrolase (Rattus norvegicus, UniProt P97612).
T1 sequence (P97612 1-579): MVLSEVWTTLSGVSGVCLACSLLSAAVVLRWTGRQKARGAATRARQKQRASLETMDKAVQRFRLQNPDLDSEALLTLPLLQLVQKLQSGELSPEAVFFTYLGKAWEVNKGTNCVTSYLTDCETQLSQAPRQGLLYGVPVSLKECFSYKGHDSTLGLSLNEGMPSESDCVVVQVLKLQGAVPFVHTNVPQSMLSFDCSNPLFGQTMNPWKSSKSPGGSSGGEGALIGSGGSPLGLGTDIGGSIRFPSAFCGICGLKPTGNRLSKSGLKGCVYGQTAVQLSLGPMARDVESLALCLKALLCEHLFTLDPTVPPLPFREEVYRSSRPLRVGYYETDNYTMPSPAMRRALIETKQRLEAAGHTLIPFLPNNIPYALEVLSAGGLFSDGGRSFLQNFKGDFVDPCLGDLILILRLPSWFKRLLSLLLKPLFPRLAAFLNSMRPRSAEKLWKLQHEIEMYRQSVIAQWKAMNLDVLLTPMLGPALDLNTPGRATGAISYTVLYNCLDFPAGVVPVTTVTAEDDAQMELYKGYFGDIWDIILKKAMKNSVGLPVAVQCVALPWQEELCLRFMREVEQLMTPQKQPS
Put plainly: AEA hydrolysis by rat brain membranes. In kind it is biochemical.

In series [4] the test system is ICR mice. Description: Tetrad behavioral assessment. As to conditions: for Distance traveled / Speed / Time immobile: 10 min recording starting 5 min after injection; for Δ rectal temperature / Catalepsy / Antinociception: 30 min after injection; for Catalepsy: bar test; for Antinociception: tail withdrawal. The class given is in vivo, mouse. The method in brief: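 Mice were acclimated at least 1 h, then baseline tail-withdrawal latency and body temperature were taken. Test compound or vehicle was given i.p.; 30 min later came bar-test catalepsy (immobility over 60 s), tail withdrawal (%MPE with 10 cutoff) and Δ temperature. Locomotor: 5 min post-dose, distance (cm) and immobile time (s) were video-tracked for 10 min. Analysis: one-way ANOVA, Dunnett.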

Series [5] is described as follows: OlGly levels in plasma and brain regions after i.p. injection. The class given is in vivo, mouse. The method in brief: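 ICR mice received test compound (60 mg/kg i.p.) or vehicle. After 15 min, plasma, insular cortex, hippocampus and hypothalamus were collected. Samples were extracted with chloroform/methanol/50 mM Tris-HCl pH 7.5 (2:1:1) containing deuterated internal standards. Quantification was by isotope-dilution LC-MS (C18 column, isocratic methanol/water/acetic acid, positive ESI).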

Another series relates to nicotine-dependent mice. Description: Mecamylamine-precipitated nicotine withdrawal. In kind it is in vivo, mouse. The gist of the method:
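Male ICR mice (6–8 weeks, 27–32 g) had s.c. minipumps implanted under isoflurane, delivering nicotine 24 mg/kg/day or saline for 14 days. On day 15 they got the test compound i.p. (10, 30 or 60 mg/kg) or vehicle, then mecamylamine 2 mg/kg s.c. at 15 min. From 25 min, blinded scoring: 5 min elevated plus maze (open/closed-arm time, arm crosses), then 20 min somatic signs; n = 7–8/group.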

The test system of series [6] is ICR mice. Put plainly: Nicotine conditioned place preference. In kind it is in vivo, mouse. The method in brief:
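Male ICR mice underwent unbiased three-chamber CPP. Day 1: 5-min middle-chamber habituation, then 15 min free access as baseline. Days 2–4: two 20-min conditioning sessions daily, 4 h apart. Controls got saline in both large chambers, with i.p. pretreatment 15 min before. Day 5: 15-min drug-free test. Score = test minus baseline time on the paired side.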

Series [7] relates to ICR mice. Description: Morphine conditioned place preference. The note with it: OlGly i.p. pretreatment, morphine 10 mg/kg s.c. (methods). The class given is in vivo, mouse. The method in brief: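 Unbiased three-chamber CPP in male ICR mice. Day 1 baseline: 15 min free access after 5-min habituation. Days 2–4: twice-daily conditioning, 4 h apart and counterbalanced. Test compound or vehicle was given i.p. 15 min before morphine (10 mg/kg s.c.); 30-min sessions began 15 min after morphine. Day 5: 15-min drug-free test. Score = test minus baseline time in the morphine-paired side.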

In series [8] the test system is ICR mice. Put plainly: Cumulative CP55,940 dose-response study. In kind it is in vivo, mouse. The gist of the method:
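Male ICR mice (6–8 weeks, 27–32 g) received test compound (60 mg/kg i.p.) or vehicle 10 min before the first CP55,940 dose. Further doses followed every 40 min. Bar-test catalepsy, tail-flick and rectal temperature were measured at baseline and 30 min after each dose. Analysis was two-way ANOVA with Sidak post-hoc.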

Another series has as its target T2, PPAR-α (Mus musculus, UniProt P23204).
T2 sequence (P23204 1-468): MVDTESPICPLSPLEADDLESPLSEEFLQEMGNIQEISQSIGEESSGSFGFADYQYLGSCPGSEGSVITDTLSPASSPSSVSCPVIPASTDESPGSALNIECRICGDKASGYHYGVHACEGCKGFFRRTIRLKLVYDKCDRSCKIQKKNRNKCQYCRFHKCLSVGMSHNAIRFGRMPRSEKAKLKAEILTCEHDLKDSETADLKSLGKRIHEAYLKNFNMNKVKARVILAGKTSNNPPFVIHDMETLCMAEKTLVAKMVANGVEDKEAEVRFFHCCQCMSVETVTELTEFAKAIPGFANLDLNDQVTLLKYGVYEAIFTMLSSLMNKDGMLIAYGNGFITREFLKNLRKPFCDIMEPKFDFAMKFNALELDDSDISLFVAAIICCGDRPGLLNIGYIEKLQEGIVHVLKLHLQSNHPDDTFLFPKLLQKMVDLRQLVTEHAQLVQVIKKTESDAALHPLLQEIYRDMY
Description: PPAR-α luciferase assay in COS-7 cells. In kind it is cell-based. The note with it: 18 h. The gist of the method:
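COS-7 cells in DMEM with 10% FBS were transfected by lipofection with mouse PPAR-α (25 ng), PPRE×3-TK-luciferase (300 ng), β-galactosidase control (100 ng) and empty pcDNA3 (75 ng) per well. Next day the medium was replaced with compound-containing medium for 18 h. Firefly luciferase chemiluminescence was normalised to β-galactosidase activity and compared by Welch-corrected t-test.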

A further series concerns rats. The note with it: ref Chaturvedi et al., 2006; cited from earlier work.
The subject of series [9] is ICR mice. As to conditions: ref Ignatowska-Jankowska et al., 2015; cited from earlier work.
For a further series, the system named is dependent smokers. As to conditions: ref Perkins et al., 2016; cited from earlier work.
A further series has as its system mice. As to conditions: ref Jackson et al., 2017; cited from earlier work.
The test system of the next series is smokers. As to conditions: clinical trials; ref Robinson et al., 2017; cited from earlier work.
The mark [10] stands for this setting: 60 mg/kg i.p., 15 min after injection, ICR mice.

Sequence of human recombinant CB1 receptor (P21554 whole entry): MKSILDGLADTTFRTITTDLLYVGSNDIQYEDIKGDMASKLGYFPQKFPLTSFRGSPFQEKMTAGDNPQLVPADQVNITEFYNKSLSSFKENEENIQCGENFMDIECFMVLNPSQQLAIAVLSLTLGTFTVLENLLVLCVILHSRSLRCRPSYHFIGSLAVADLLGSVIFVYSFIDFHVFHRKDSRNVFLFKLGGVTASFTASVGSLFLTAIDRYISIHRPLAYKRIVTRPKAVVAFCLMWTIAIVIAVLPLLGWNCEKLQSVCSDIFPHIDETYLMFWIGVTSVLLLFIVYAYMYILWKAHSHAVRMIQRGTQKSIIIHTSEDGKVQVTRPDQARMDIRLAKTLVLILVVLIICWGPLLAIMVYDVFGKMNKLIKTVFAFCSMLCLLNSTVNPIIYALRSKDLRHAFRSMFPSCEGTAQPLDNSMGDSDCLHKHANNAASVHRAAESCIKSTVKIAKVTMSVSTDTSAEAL
Sequence of human recombinant CB2 receptor (P34972 whole entry): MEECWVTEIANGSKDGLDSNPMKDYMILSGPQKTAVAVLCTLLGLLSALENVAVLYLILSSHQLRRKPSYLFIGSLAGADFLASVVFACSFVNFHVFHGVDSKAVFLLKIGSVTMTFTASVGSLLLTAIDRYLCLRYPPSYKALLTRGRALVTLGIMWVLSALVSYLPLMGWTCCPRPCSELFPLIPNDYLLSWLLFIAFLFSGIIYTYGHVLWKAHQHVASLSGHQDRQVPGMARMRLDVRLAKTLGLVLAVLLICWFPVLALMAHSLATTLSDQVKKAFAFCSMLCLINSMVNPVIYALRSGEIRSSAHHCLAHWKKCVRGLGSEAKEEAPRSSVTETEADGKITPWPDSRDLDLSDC

One may read the IC50 as the concentration needed to halve the response being measured. As usually defined, the Ki is a dissociation constant, usually derived from enzyme kinetics or from competition with a known ligand. A word on the inhibition: it is the drop in the measured response relative to a control, in per cent. `CCCCCCCC/C=C\CCCCCCCC(=O)NCC(=O)O` [OlGly, N-oleoyl-glycine]: in [1], the IC50 stood at 45.5 ± 5.1 µM and the Ki stood at 27.8 ± 3.1 µM. For the same compound, the “CB1 displacement produced by maximum dose tested (50 μM)” value in series [1] (50 μM) worked out at 55.9 ± 7.3%. In addition, in series [2], the IC50 was greater than 50 µM and the inhibition constant Ki was greater than 50 µM. Moreover, in series [2] (50 μM), the “CB2 displacement produced by maximum dose tested (50 μM)” value was 15.5 ± 6.40%. The compound also gave a 50% inhibitory concentration (IC50) in series [3] of 8.65 µM. Moreover, in [3] (read-out: FAAH inhibition produced by maximum dose tested (50 μM)), the inhibition at 50 µM was 89.4%. Besides, in the series with ICR mice [4] (10 mg/kg i.p.), the Distance traveled was determined as 24.3 ±1.2 cm, the Speed stood at 8.1 ± 0.4 cm/s, the Time immobile amounted to 8.6 ± 1.6 s and the Δ rectal temperature was −0.90 ± 0.19 °C. In the series with ICR mice [4] (10 mg/kg i.p.), this compound showed a Catalepsy of 0.0 s and an Antinociception of 12.0± 6.6 %MPE. In the series on ICR mice [4] (30 mg/kg i.p.), this compound registered a Distance traveled of 21.5±1.7 cm, a Speed of 7.2 ± 0.6 cm/s, a Time immobile of 11.8 ± 6.2 s and a Δ rectal temperature of −1.13 ± 0.26 °C. In the series on ICR mice [4] (30 mg/kg i.p.), this compound had a Catalepsy of 0.0 s and an Antinociception of 6.0 ± 4.5 %MPE. Moreover, in the series with ICR mice [4] (100 mg/kg i.p.), the Distance traveled was determined as 18.6±1.5 cm, the Speed worked out at 6.21 ± 0.5 cm/s, the Time immobile was determined as 17.4 ± 7.3 s and the Δ rectal temperature was −0.22 ± 0.5431 °C. In the series on ICR mice [4] (100 mg/kg i.p.), the Catalepsy is recorded as 0.0 s and the Antinociception is listed as 25.9±11.0 %MPE. Further, in series [5] (setting [10]), the “OlGly levels in hippocampus” value is 186.0 ± 60.05 pmol/g, the “OlGly levels in hypothalamus” value is listed as 245.6 ± 108.1 pmol/g and the “OlGly levels in insula” value is listed as 168.0 ± 60.28 pmol/g. Further, the concentration at 15 min in series [5] (ICR, mouse, plasma, intraperitoneal, 60 mg/kg) was 2000 ± 627 nM. Besides, the “Number of mecamylamine-precipitated somatic withdrawal signs” value with nicotine-dependent mice (60 mg/kg i.p., nicotine-dependent mice) is “attenuated the number of mecamylamine-precipitated somatic withdrawal signs”. In addition, the “Overt behavioral alterations in control mice” value in the series with nicotine-dependent mice (control mice continuously infused with saline) was “did not elicit overt behavioral alterations”. The “Development of nicotine-induced CPP” value in the series on ICR mice [6] (i.p. 15 min before nicotine 0.5 mg/kg s.c. on conditioning days, mice) is recorded as “dose-dependently prevented the development of nicotine-induced CPP”. For the same compound, the “Place preference in saline-treated mice” value in the series with ICR mice [6] (saline-treated mice) is “did not affect place preference”. The “Morphine CPP” value in the series on ICR mice [7] was “did not carry over to morphine CPP”. Besides, the “Shift of the CP55,940 dose-response relationship in the tetrad assay” value with ICR mice [8] (OlGly 60 mg/kg i.p. 10 min before first CP55,940 dose, mice) is on record as “did not alter the dose-response relationship”. For the same compound, at PPAR-α (OlGly 10 mM, 50 μM and 100 mM as printed in Fig. 6), the “Luciferase activity compared to DMSO” value is reported as “significantly increased luciferase activity”. Besides, in the series on rats, the Locomotor activity result was “decreases locomotor activity” and the “Reduction of body temperature” value is 1.5–2.0 °C.
`Cc1ccc2c(C(C[N+](=O)[O-])c3cccs3)c(-c3ccccc3)[nH]c2c1` (stereo not shown) [ZCZ011]: the “Shift of the CP55,940 dose-response curve (antinociceptive, cataleptic, hypothermic effects)” value in the series with ICR mice [9] is recorded as “elicited a leftward shift”.
Consider `CC(C)OC(=O)C(C)(C)Oc1ccc(C(=O)c2ccc(Cl)cc2)cc1` [fenofibrate], for which the “Ability to stop smoking during a brief practice quit period” value in the series on dependent smokers is “did not facilitate the ability to stop smoking”. For the same compound, the “Reversal of nicotine withdrawal” value with mice is reported as “failed to reverse nicotine withdrawal”.
Turning to `Cc1c(C(=O)NN2CCCCC2)nn(-c2ccc(Cl)cc2Cl)c1-c1ccc(Cl)cc1` [rimonabant], the “Smoking abstinence compared with placebo” value in the series on smokers is on record as “effectively improved smoking abstinence”.
`CCC(=O)NC[C@H](Cc1ccc(OCCc2nc(-c3ccccc3)oc2C)cc1)N/C(C)=C\C(=O)c1ccc(C(F)(F)F)cc1` [GW6471, N-((2S)-2-(((1Z)-1-methyl-3-oxo-3-(4-(trifluoromethyl)phenyl)prop-1-enyl)amino)-3-(4-(2-(5-methyl2phenyl-1,3-oxazol-4-yl)ethoxy)phenyl)propyl)propanamide, reference compound]: in the series with ICR mice [6] (GW6471 2 mg/kg i.p. 30 min before OlGly, mice), the “Effect on OlGly blockade of nicotine CPP” value is recorded as “fully prevented OlGly blockade of nicotine CPP”.
Take “(−)-cis-3-[2-hydroxy-4-(1,1-dimethylheptyl)phenyl]-trans-4-(3-hydroxypropyl)-cyclohexanol [CP55,940, reference compound]”: the “Catalepsy, antinociception and hypothermia” value in the series on ICR mice [8] (cumulative 0, 0.3, 1 and 3 mg/kg i.p., vehicle-pretreated mice) is “dose-dependently induced”.
As to `CC(C)(Sc1ccc(CCN(CCCCC2CCCCC2)C(=O)NC2CCCCC2)cc1)C(=O)O` [GW7647, reference compound], the “Luciferase activity compared to DMSO” value at PPAR-α (GW7647 10 mM as printed in Fig. 6) was “significantly increased luciferase activity”.
